Hits are enriched below; roughly 12% of the tested compounds scored in any of these assays.
MT stabilize HCS = microtubule stabilizers in HeLa cells, primary screen, imaging, high-content imaging | HeLa tubulin immunostaining HCS, 24 h; share of cells brighter than vehicle mean+2SD | 0.83% of 200,000 active | AID 2205, 2009 | % tubulin-high responders, % at 10 µM;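 active = plate Z-score above 3 for both tubulin-high and condensed-nucleus cell shares, with cell loss under 80%, at 10 µM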;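 also: anti alpha tubulin signal scored within the nucleus-defined area of each cell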
L major viab = Leishmania major promastigote growth inhibition, primary screen; AID 1063, 2008; 9% of 200,000 active; inhibition, % at 10 µM; Leishmania major promastigotes, resazurin fluorescence viability; in the data active = inhibition above about 50%;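 also: promastigotes grown with compound for 44 hours at 28 °C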
b-catenin transl = modulators of beta-catenin nuclear translocation, primary screen, imaging, HeLa cells, immunofluorescence, high-content | 0.3% of 190,000 active | nuclear translocation activity, % at 5 µM | AID 1665, 2009;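 active = nuclear translocation activity above 50% at 5 µM, with a well cell count of 50 or more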;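 also: per-cell ratio of nuclear to cytoplasmic median beta-catenin stain intensity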
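Test system: human HeLa cell line; Doses: 5 µM primary, 0.02–20 µM confirmation; Incubation: 24 h compound exposure, 37°C; Detection: beta-catenin immunofluorescence imaging with DAPI; Read-out: beta-catenin nuclear/cytoplasmic ratio, % activation.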
Autophagy mod = autophagy modulators in MEF cells, primary screen, imaging, high-content, MEF GFP-LC3 | MEF GFP-LC3 puncta imaging; test concentration mostly 10 µM | calls only at 10 µM (by protocol) | 0.98% of 190,000 active;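 active = percentage of spot-positive cells more than 3 SD above its plate mean, without a fluorescence outlier flag or 80% toxicity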
CHOP inhibitor = inhibitors of CHOP promoter induction, primary screen, cell-based, unfolded protein response, luciferase reporter | CHO-K1 CHOP-promoter luciferase, tunicamycin-induced, 15-18 h | inhibition, % at 10 µM | 3.8% of 220,000 active | AID 2732, 2010;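 active = compounds that reduced the stress-induced luciferase reporter signal by more than about 70% of percent inhibition, limit read from the data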
Dynein transport = inhibitors of GR-EGFP nuclear translocation, primary screen, dynein cargo transport inhibitor project, imaging, high-content, 3617.4 mouse cells. test concentration mostly 20 µM; stimulated with dexamethasone, 1 µM; stronger effect = lower value. z-score, hits read low. 0.47% of 220,000 active. AID 1381, 2008;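 active = plate z-score of nuclear minus cytoplasmic receptor signal below a set negative limit, without overly bright fluorescence or cell loss, cut at about -3.5 in these data, passing the limit was not always enough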;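 also: z-score of nuclear minus cytoplasmic ring GR-EGFP intensity difference per well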
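Buffer or medium: tet-free medium with charcoal-stripped serum / Also added: dexamethasone agonist, 1.0 µM final, for 30 min / Timing: induction 48 h, compound 1 h, agonist 30 min / Measured by: high-content fluorescence imaging after fixation / Read-out: nuclear-to-cytoplasmic GR-EGFP distribution per well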
Numbers stand for hits.

What do the screens show for `CCOC(=O)C1CCCN(Cc2ccc(O)c(OC)c2)C1` (centres undefined)?
MT stabilize HCS: inactive; L major viab: inactive; b-catenin transl: inactive; Autophagy mod: inactive; CHOP inhibitor: inactive; Dynein transport: inactive

Results for COc1ccc(CCCc2nnc(SCc3nc4ccccc4c(=O)[nH]3)n2C)c(C)c1 ?
b-catenin transl: inactive; CHOP inhibitor: inactive; Dynein transport: inactive

How did COc1ccc(OC)c(N(CC(N)=O)S(=O)(=O)c2ccc(OC)c(OC)c2)c1 do in these assays?
MT stabilize HCS: inactive; L major viab: inactive; Autophagy mod: inactive; CHOP inhibitor: inactive; Dynein transport: inactive

How did CCCCCCNCc1cccc(Br)c1 do in these assays?
MT stabilize HCS: inactive; L major viab: 53.6; b-catenin transl: inactive; Autophagy mod: inactive; CHOP inhibitor: inactive; Dynein transport: inactive

What do the screens show for `O=S(=O)(CCN1CCSCC1)c1ccccc1`?
b-catenin transl: inactive; CHOP inhibitor: inactive; Dynein transport: inactive

Results for CC1(N(O)/C=C2\C=CC=CC2=O)CCCCC1=O (centres undefined) ?
b-catenin transl: inactive; CHOP inhibitor: inactive; Dynein transport: inactive

What do the screens show for `COc1ccc(OCCCC(=O)NCCc2ccc(OC)c(OC)c2)cc1`?
MT stabilize HCS: inactive; L major viab: inactive; b-catenin transl: inactive; Autophagy mod: inactive; CHOP inhibitor: inactive; Dynein transport: inactive

Results for CCOC(=O)c1c(-c2ccco2)csc1NC(=O)CSc1nnc(N)s1 ?
MT stabilize HCS: inactive; L major viab: inactive; b-catenin transl: inactive; Autophagy mod: inactive; CHOP inhibitor: inactive; Dynein transport: inactive

How did CCN(CC)c1ccc(NC(=O)c2cc(Cl)ccc2OC)cc1 do in these assays?
MT stabilize HCS: inactive; L major viab: 99; Autophagy mod: inactive; CHOP inhibitor: inactive; Dynein transport: inactive

Results for CCN1CCN(CCCNC(=O)c2ccc(/C=C3/Sc4ccccc4N(Cc4ccccc4F)C3=O)cc2)CC1 ?
MT stabilize HCS: inactive; L major viab: 98; b-catenin transl: inactive; Autophagy mod: inactive; CHOP inhibitor: inactive; Dynein transport: inactive

What do the screens show for `Cn1cc(CN2CCC(O)CC2)c(-c2ccc(Oc3ccccc3)cc2)n1`?
MT stabilize HCS: inactive; L major viab: 81.0; b-catenin transl: inactive; Autophagy mod: inactive; CHOP inhibitor: inactive; Dynein transport: inactive

What do the screens show for `O=C(Nc1ccccc1)c1ccccc1NC(=O)C1CCCCC1`?
MT stabilize HCS: inactive; L major viab: inactive; b-catenin transl: inactive; Autophagy mod: inactive; CHOP inhibitor: inactive; Dynein transport: inactive

What do the screens show for `O=C1c2[nH]nc(-c3ccccc3O)c2C(c2ccccc2F)N1Cc1ccco1` (centres undefined)?
MT stabilize HCS: inactive; L major viab: 100; b-catenin transl: inactive; Autophagy mod: inactive; CHOP inhibitor: inactive; Dynein transport: inactive

What do the screens show for `CCOC(=O)C1CCN(c2ncnc3c2[nH]c2cccc(OC)c23)CC1`?
MT stabilize HCS: inactive; L major viab: 73; b-catenin transl: inactive; Autophagy mod: inactive; CHOP inhibitor: inactive; Dynein transport: inactive

Results for c1ccc2c(-c3csc(-c4ccncc4)n3)c[nH]c2c1 ?
MT stabilize HCS: inactive; L major viab: inactive; b-catenin transl: inactive; Autophagy mod: active; CHOP inhibitor: inactive; Dynein transport: inactive

How did OC(COc1ccc(OCc2ccccc2)cc1)CN1CCOCC1 (centres undefined) do in these assays?
MT stabilize HCS: inactive; L major viab: 97.4; b-catenin transl: inactive; Autophagy mod: inactive; CHOP inhibitor: inactive; Dynein transport: inactive

Results for N#C/C(C(N)=O)=c1/ccc2c(c1)N1C3=C(CCCC3)CC3CCCCC31N=2 (centres undefined) ?
MT stabilize HCS: inactive; L major viab: 73.5; b-catenin transl: inactive; Autophagy mod: inactive; CHOP inhibitor: 82.4; Dynein transport: inactive

Results for COc1ccc(NC(=O)c2nn(C)c(=O)c3ccccc23)cc1S(=O)(=O)Nc1ccccc1Cl ?
MT stabilize HCS: inactive; L major viab: 60; b-catenin transl: inactive; Autophagy mod: inactive; CHOP inhibitor: inactive; Dynein transport: inactive

Results for CN(C)CCN=Cc1c(O)n(Cc2ccccc2)c(=O)c2ccccc12 ?
MT stabilize HCS: inactive; L major viab: inactive; b-catenin transl: inactive; Autophagy mod: inactive; CHOP inhibitor: inactive; Dynein transport: inactive

How did NC(=O)C1CCN(c2ncccc2[N+](=O)[O-])CC1 do in these assays?
MT stabilize HCS: inactive; L major viab: inactive; b-catenin transl: inactive; Autophagy mod: inactive; CHOP inhibitor: inactive; Dynein transport: inactive

How did COc1ccc(OC(C)c2nnc(N)s2)cc1 (centres undefined) do in these assays?
MT stabilize HCS: inactive; L major viab: inactive; b-catenin transl: inactive; Autophagy mod: inactive; CHOP inhibitor: inactive; Dynein transport: inactive

Results for O=C1C2CC=CCC2C(=O)N1c1n[nH]c(CCc2ccccc2)n1 (centres undefined) ?
MT stabilize HCS: inactive; L major viab: inactive; b-catenin transl: inactive; Autophagy mod: inactive; CHOP inhibitor: inactive; Dynein transport: inactive

Results for COc1ccc(C(C)=O)cc1COC(=O)c1ccc(S(=O)(=O)N(C)C)cc1 ?
MT stabilize HCS: inactive; L major viab: inactive; b-catenin transl: inactive; Autophagy mod: inactive; CHOP inhibitor: inactive; Dynein transport: inactive

Results for COc1cccc(N/C(SC)=C(/C#N)C(N)=O)c1 ?
MT stabilize HCS: 22; L major viab: inactive; b-catenin transl: inactive; Autophagy mod: inactive; CHOP inhibitor: inactive; Dynein transport: inactive

How did COc1ccc(/C=C(\C#N)C(=O)Nc2ccc3[nH]c(=O)[nH]c3c2)cc1 do in these assays?
b-catenin transl: inactive; CHOP inhibitor: inactive; Dynein transport: inactive

How did NC(=O)CC(NC(=O)Cc1cccc2ccccc12)c1ccc(NCCc2ccccc2F)c([N+](=O)[O-])c1 (centres undefined) do in these assays?
b-catenin transl: inactive; CHOP inhibitor: 91; Dynein transport: inactive

Results for Cc1ccc(F)cc1NC(=S)NCCc1ccccc1 ?
MT stabilize HCS: inactive; L major viab: inactive; b-catenin transl: inactive; Autophagy mod: inactive; CHOP inhibitor: inactive; Dynein transport: inactive

Results for Cc1ccccc1N1CCN(C(=S)c2ccccc2)CC1 ?
MT stabilize HCS: inactive; L major viab: 57.2; b-catenin transl: inactive; Autophagy mod: inactive; CHOP inhibitor: inactive; Dynein transport: inactive

How did NC(=O)C(c1ccc(Cl)cc1)c1ccc(Sc2ccc(Cl)cc2)nn1 (centres undefined) do in these assays?
MT stabilize HCS: inactive; L major viab: inactive; Autophagy mod: inactive; CHOP inhibitor: 82.9; Dynein transport: inactive

Results for O=C(CNC(=O)c1ccc(S(=O)(=O)N2CCCC2)cc1)N/N=C/c1ccccc1 ?
MT stabilize HCS: inactive; L major viab: 87; b-catenin transl: inactive; Autophagy mod: inactive; CHOP inhibitor: inactive; Dynein transport: inactive

How did NC(=O)N/N=C/c1coc2ccc(O)cc2c1=O do in these assays?
b-catenin transl: inactive; CHOP inhibitor: inactive; Dynein transport: inactive
